# In ChEMBL document CHEMBL1121739, “Inhibition of human acrosin by monosaccharides and related compounds: structure-activity relationships” (J Med Chem, 1981):
# Target: Acrosin (Homo sapiens) (UniProt P10323)
# Experiment: Compound was tested for inhibition of Human acrosin by aldohexoses
# Set-up: concentration or dose not given beside the values
# Settings: concentration not given here
# Summary of the method: (§1)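 Purified human α-acrosin (acetic acid extract of frozen sperm, then Sephadex G-150 and CM-cellulose). Sugar at 200 mM was preincubated with enzyme for 5 min at ambient temperature in 50 mM sodium phosphate, pH 7.5. The reaction was started with 5×10^-5 M BAEE or 3×10^-4 M BAPA and followed at 253 nm. Results are % inhibition of the no-inhibitor control rate, as mean ± SE.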
# Acrosin (Homo sapiens), sequence (P10323 20-42 limits assumed): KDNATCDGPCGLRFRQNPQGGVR
# Acrosin (Homo sapiens), sequence (P10323 43-343 limits assumed): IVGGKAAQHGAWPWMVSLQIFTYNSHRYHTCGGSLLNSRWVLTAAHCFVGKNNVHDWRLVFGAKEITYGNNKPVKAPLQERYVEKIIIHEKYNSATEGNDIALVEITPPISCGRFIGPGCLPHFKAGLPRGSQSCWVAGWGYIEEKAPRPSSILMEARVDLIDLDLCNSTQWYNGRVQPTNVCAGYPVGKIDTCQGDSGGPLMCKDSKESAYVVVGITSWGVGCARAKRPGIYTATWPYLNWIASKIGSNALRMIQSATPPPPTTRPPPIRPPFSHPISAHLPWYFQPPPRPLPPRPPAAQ
row,inhibition [%],SMILES
1,34,OC[C@H]1O[C@@H](O)[C@H](O)[C@@H](O)[C@H]1O (stereo in doubt; form 1)
2,0,OC[C@@H]1OC(O)[C@@H](O)[C@H](O)[C@H]1O (some centres undefined)
3,62,C[C@H]1OC(O)[C@H](O)[C@@H](O)[C@H]1O (some centres undefined)
4,12,OC[C@H]1O[C@@H](O)[C@H](O)[C@@H](O)[C@H]1O (stereo in doubt; form 2)
5,0,OC[C@H]1OC(O)[C@H](O)[C@H](O)[C@H]1O (some centres undefined)
6,60,OC[C@H]1OC(O)[C@@H](O)[C@@H](O)[C@@H]1O (some centres undefined)
7,28,OC[C@H]1OC(O)[C@H](O)[C@@H](O)[C@@H]1O (some centres undefined)
8,20,C[C@H](O)[C@@H](O)[C@@H](O)[C@H](O)C=O

# Target: Acrosin (Homo sapiens) (UniProt P10323)
# Experiment: Compound was tested for inhibition of Human acrosin by ketoses
# Settings: concentration not given here
# Summary of the method: (§2)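 Homologous aldoses or ketoses of different carbon chain lengths were each tested at 100 mM against purified human α-acrosin. The enzyme was preincubated with sugar for 5 min at ambient temperature, pH 7.5, with 3×10^-4 M BAPA as substrate and hydrolysis read spectrophotometrically at 253 nm. Results are % inhibition of control activity, as mean ± SE with n given.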
row,inhibition [%],SMILES
1,41,OC[C@H]1OC(O)(CO)[C@@H](O)[C@@H](O)[C@@H]1O (some centres undefined)
2,15,O=C(CO)CO
3,38,O=C(CO)C(O)C(O)CO (centres undefined)

row,SMILES,inhibition [%]
1,O=C(CO)[C@@H](O)[C@H](O)[C@H](O)CO,47

# Target: Acrosin (Homo sapiens) (UniProt P10323)
# Experiment: Compound was tested for inhibition of Human acrosin by polyols
# Settings: concentration not given here
row,inhibition [%],SMILES
1,28,OCC(O)CO
2,29,OC[C@@H](O)[C@@H](O)[C@H](O)[C@H](O)CO
3,30,O[C@H]1[C@H](O)[C@@H](O)[C@H](O)[C@@H](O)[C@H]1O
4,38,OC[C@@H](O)[C@@H](O)[C@H](O)[C@@H](O)CO

# Target: Acrosin (Homo sapiens) (UniProt P10323)
# Experiment: Compound was tested for inhibition of Human acrosin by aldopentoses
# Set-up: concentration or dose not given beside the values
# Settings: concentration not given here
# Summary of the method: as §1
row,inhibition [%],SMILES
1,40,OC1OC[C@H](O)[C@@H](O)[C@@H]1O (some centres undefined)
2,50,OC1OC[C@@H](O)[C@@H](O)[C@@H]1O (some centres undefined)
3,65,OC1OC[C@H](O)[C@H](O)[C@H]1O (some centres undefined)
4,65,OC[C@H]1O[C@H](O)[C@H](O)[C@@H]1O
5,37,O=C[C@H](O)[C@@H](O)[C@H](O)CO
6,50,O[C@@H]1[C@H](O)[C@@H](O)OC[C@H]1O (stereo in doubt; form 1)
7,35,O[C@@H]1[C@H](O)[C@@H](O)OC[C@H]1O (stereo in doubt; form 2)

# Target: Acrosin (Homo sapiens) (UniProt P10323)
# Experiment: Compound was tested for inhibition of Human acrosin by aldoses
# Settings: not given
# Summary of the method: as §2
row,inhibition [%],SMILES
1,36,OC1OC[C@@H](O)[C@@H](O)[C@@H]1O (some centres undefined)
2,40,O=CC(O)C(O)CO (centres undefined)
3,48,OC[C@H]1OC(O)[C@@H](O)[C@@H](O)[C@@H]1O (some centres undefined)

# Target: Acrosin (Homo sapiens) (UniProt P10323)
# Experiment: Compound was tested for inhibition of Human acrosin by phosphorylated monosaccharides
# Set-up: concentration or dose not given beside the values
# Settings: concentration not given here
# Summary of the method: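 Phosphorylated sugars, as barium salts in the D configuration, were tested at 100 mM, limited by solubility; the parent sugars were also run at 100 mM. Each was preincubated 5 min with purified human α-acrosin before adding BAEE or BAPA. The spectrophotometric 253 nm assay measured % inhibition relative to a no-inhibitor control.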
row,inhibition [%],SMILES
1,18,O=P(O)(O)OC[C@H]1OC(O)(COP(=O)(O)O)[C@@H](O)[C@@H]1O (some centres undefined)
2,15,O=P(O)(O)OC[C@H]1O[C@H](O)[C@H](O)[C@@H]1O
3,3,O=P(O)(O)OC1O[C@H](CO)[C@H](O)[C@H](O)[C@H]1O (some centres undefined)
4,45,OC[C@H]1O[C@H](O)[C@H](O)[C@@H]1O
5,7,O=P(O)(O)OC[C@H]1O[C@](O)(CO)[C@@H](O)[C@@H]1O
6,9,O=P(O)(O)OC[C@@]1(O)O[C@H](CO)[C@@H](O)[C@@H]1O
7,10,O=P(O)(O)OC[C@H]1OC(O)[C@H](O)[C@@H](O)[C@H]1O (some centres undefined)
8,0,O=C[C@H](O)[C@@H](O)[C@@H](O)[C@H](O)CO

row,SMILES,inhibition [%]
1,O=C(CO)[C@@H](O)[C@H](O)[C@H](O)CO,46

# Target: Acrosin (Homo sapiens) (UniProt P10323)
# Experiment: Compound was tested for inhibition of Human acrosin by ketohexoses
# Settings: concentration not given here
# Summary of the method: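 Purified human α-acrosin from acetic acid extracts of frozen sperm, run through Sephadex G-150 and CM-cellulose. Sugars at 200 mM were preincubated with the enzyme for 5 min at ambient temperature in 50 mM sodium phosphate, pH 7.5. Reaction started with 5×10^-5 M BAEE or 3×10^-4 M BAPA; hydrolysis followed at 253 nm. Percent inhibition versus inhibitor-free control, mean ± SE of 3–6 determinations.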
row,SMILES,inhibition [%]
1,OCC1(O)OCC(O)C(O)C1O (centres undefined),58
2,O=C(CO)[C@@H](O)[C@H](O)[C@H](O)CO,66
3,O=C(CO)C(O)C(O)C(O)CO (centres undefined),18
4,O=P(O)(O)OC[C@H]1O[C@](O)(CO)[C@@H](O)[C@@H]1O,32
